In ChEMBL document CHEMBL1154192, “A series of 1, 2-coupled indane dimers with mast cell stabilisation and smooth muscle relaxation properties” (Eur J Med Chem, 2009):
pIC50: −log10 of the molar value.

Tests used:
Mast cell = assay: Inhibition of compound 48/80-induced histamine release in Wistar rat peritoneal mast cell at 20 uM treated 10 mins before compound 48/80 challenge; assay type: functional
Summary of the method: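 Peritoneal cells were lavaged from female Wistar rats (250–350 g) into prewarmed (37 °C) HEPES-buffered salt solution, without purification. Cells were centrifuged, washed three times and held at 4 °C. Inhibition is given as percentage of stimulated release, mean ± SEM, n = 5–10.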

Ileum [1] = assay: Inhibition of calcium-induced contraction in guinea pig ileum at 10 uM; assay type: functional; settings: Cavia porcellus
Summary of the method: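 Guinea-pig ileum was suspended in calcium-free Krebs solution containing 45 mM K+ and contracted by bringing bath calcium to 2.5 mM (sustained >40 min). At stable maximal contracture a single 1 × 10⁻⁵ M concentration was added. Inhibition is given as percentage of stimulated contraction, mean ± SEM, n = 6–12.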

Ileum [2] = assay: Inhibition of calcium-induced contraction in guinea pig ileum at 0.03 to 10 uM; assay type: functional, tissue-based; settings: Cavia porcellus
Summary of the method: (§1)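 Isolated guinea-pig ileum in high-potassium (45 mM), calcium-free modified Krebs solution. Sustained contractures (>40 min) were elicited by raising bath CaCl2 to 2.5 mM. Once contraction reached a stable maximum, compound was added cumulatively (3 × 10⁻⁸ – […]). IC50 was calculated from the concentration-effect curve.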

Ileum [3] = assay: Inhibition of calcium-induced contraction in guinea pig ileum; assay type: functional, tissue-based; settings: Cavia porcellus; summary of the method: as §1
Ileum [4] = assay: Inhibition of calcium-induced contraction in guinea pig ileum at 0.001 to 0.1 uM; assay type: functional, tissue-based; settings: Cavia porcellus
Summary of the method: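 Isolated guinea-pig ileum in high-potassium (45 mM), calcium-free modified Krebs solution. CaCl2 was added to raise bath calcium to 2.5 mM, giving sustained (>40 min) contractures. At stable maximum, drug was added cumulatively at […] to 1 × 10^-7 M. Read-out was inhibition of contracture; IC50 was calculated from the concentration-effect curve.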

Ileum [5] = assay: Inhibition of calcium-induced contraction in guinea pig ileum at 0.01 uM; assay type: functional; settings: Cavia porcellus
Summary of the method: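 Isolated guinea-pig ileum in high-potassium (45 mM), calcium-free modified Krebs solution. Sustained (>40 min) contractures were elicited by raising bath calcium to 2.5 mM with CaCl2. At stable maximum, a single concentration (1 × 10^-8 M) was added. Inhibition was expressed as a percentage of stimulated values, mean ± SEM, n = 6.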

Question: Which inhibition at 20 µM (Mast cell) does the source give for `O=C(O)CC1(C2=CCc3ccccc32)Cc2ccccc2C1=O` (stereo unspecified) here?
Answer: The inhibition at 20 µM was 10.3%.

Question: And the inhibition at 10 µM (Ileum [1])?
Answer: The inhibition at 10 µM was 1.8%.

Question: How did the inhibition at 20 µM (Mast cell) turn out when `CCCCCC1(C2=CCc3ccccc32)Cc2ccccc2C1=O` (stereo unspecified) was run?
Answer: The inhibition at 20 µM was -3.2%.

Question: What about the inhibition at 10 µM (Ileum [1]) of the same compound?
Answer: Its inhibition at 10 µM is 18%.

Question: What does the source list for `CCCC1(C2=CCc3ccccc32)Cc2ccccc2C1=O` (stereo unspecified)?
Answer: inhibition at 20 µM (Mast cell): 41.2%; inhibition at 10 µM (Ileum [1]): 51.7%

Question: Which inhibition at 20 µM (Mast cell) does the source give for `CC/C=C/CC1(C2=CCc3ccccc32)Cc2ccccc2C1O` (stereo unspecified) here?
Answer: Its inhibition at 20 µM is 49.7%.

Question: And the inhibition at 10 µM (Ileum [1])?
Answer: Its inhibition at 10 µM is 25.6%.

Question: What does the source list for `O=C1c2ccccc2CC1(Cc1ccccc1)C1=CCc2ccccc21` (stereo unspecified)?
Answer: inhibition at 20 µM (Mast cell): 24.7%; inhibition at 10 µM (Ileum [1]): 18.9%

Question: With `CCCC1(C2=CCc3ccccc32)Cc2ccccc2C1O` (stereo unspecified) as the compound, how does the inhibition at 20 µM (Mast cell) read?
Answer: Its inhibition at 20 µM is -26%.

Question: And the inhibition at 10 µM (Ileum [1])?
Answer: The inhibition at 10 µM was 34.3%.

Question: Which inhibition at 20 µM (Mast cell) does the source give for `CC/C=C/CC1(C2=CCc3ccccc32)Cc2ccccc2C1=O` (stereo unspecified) here?
Answer: The inhibition at 20 µM was 32.5%.

Question: What about the inhibition at 10 µM (Ileum [1]) of the same compound?
Answer: Its inhibition at 10 µM is 19.9%.

Question: Which results are given for `C=CCC1(C2=CCc3ccccc32)Cc2ccccc2C1O` (stereo unspecified)?
Answer: pIC50 (Ileum [2]): 5.21; pIC50 (Ileum [3]): 5.21; inhibition at 20 µM (Mast cell): -35.5%; inhibition at 10 µM (Ileum [1]): 79.5%

Question: `CCC1(C2=CCc3ccccc32)Cc2ccccc2C1=O` (stereo unspecified) was tested. Which inhibition at 20 µM (Mast cell) did it give?
Answer: The inhibition at 20 µM was 19.4%.

Question: And the inhibition at 10 µM (Ileum [1])?
Answer: The inhibition at 10 µM was 49.6%.

Question: With `CC1(C2=CCc3ccccc32)Cc2ccccc2C1=O` (stereo unspecified) as the compound, how does the inhibition at 20 µM (Mast cell) read?
Answer: Its inhibition at 20 µM is 15.6%.

Question: And the inhibition at 10 µM (Ileum [1])?
Answer: Its inhibition at 10 µM is 41.3%.

Question: For `COC(=O)CC1(C2=CCc3ccccc32)Cc2ccccc2C1=O` (stereo unspecified), which inhibition at 20 µM (Mast cell) is on record?
Answer: The inhibition at 20 µM was 21.9%.

Question: And the inhibition at 10 µM (Ileum [1])?
Answer: Its inhibition at 10 µM is 20.5%.

Question: Which results are given for `COC(=O)c1ccc(CC2(C3=CCc4ccccc43)Cc3ccccc3C2=O)cc1` (stereo unspecified)?
Answer: inhibition at 20 µM (Mast cell): -27.8%; inhibition at 10 µM (Ileum [1]): 31.5%

Question: How did the inhibition at 20 µM (Mast cell) turn out when `O=C(O)c1cc(=O)c2c(OCC(O)COc3cccc4oc(C(=O)O)cc(=O)c34)cccc2o1` [CROMOLYN SODIUM] was run?
Answer: Its inhibition at 20 µM is 9.1%.

Question: With `COC(=O)C1=C(C)NC(C)=C(C(=O)OC)C1c1ccccc1[N+](=O)[O-]` [NIFEDIPINE] as the compound, how does the pIC50 (Ileum [4]) read?
Answer: Its pIC50 is 7.83.

Question: And the inhibition at 0.01 µM (Ileum [5])?
Answer: The inhibition at 0.01 µM was 48.1%.

Question: What about the pIC50 (Ileum [3]) of the same compound?
Answer: Its pIC50 is 7.83.

Question: How did the pIC50 (Ileum [3]) turn out when `Cc1cc2c(c(C)c1CCO)C(=O)C(C)(C)C2` [PTEROSIN Z] was run?
Answer: Its pIC50 is 5.89.
